Here are results for 20 compounds from ChEMBL document CHEMBL1150387, “Development and experimental validation of a docking strategy for the generation of kinase-targeted libraries” (J Med Chem, 2008).

SMILES strings stand for the structures.

The target in assay [1] is Fibroblast growth factor receptor 1 (Homo sapiens) (UniProt P11362). Kind of assay: Inhibition of FGFR1 at 10 uM by HTRF assay relative to control. Put shortly:
(§1)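 HTRF kinase assay, one panel of kinases. Inhibitor stock 50 µM in 100% DMSO; tested at 10 µM. ATP and substrate at final levels near Km. Final buffer: 50 mM Hepes/NaOH pH 7.4, 40 µM Na3VO4, 0.005% Tween-20, 1 mM DTT, MnCl2 or MgCl2 at kinase-dependent levels. Started by adding ATP/substrate. Reaction run at room temperature, time varied by kinase. Detection mix in 50 mM Hepes pH 7.4, 0.1% BSA, 150 mM KF, incubated ≥1 h at room temperature. Activity expressed as % of uninhibited control; n=2.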

In assay [2] the target is T1, Inhibitor of nuclear factor kappa-B kinase subunit beta (Homo sapiens) (UniProt O14920).
T1 sequence (whole entry): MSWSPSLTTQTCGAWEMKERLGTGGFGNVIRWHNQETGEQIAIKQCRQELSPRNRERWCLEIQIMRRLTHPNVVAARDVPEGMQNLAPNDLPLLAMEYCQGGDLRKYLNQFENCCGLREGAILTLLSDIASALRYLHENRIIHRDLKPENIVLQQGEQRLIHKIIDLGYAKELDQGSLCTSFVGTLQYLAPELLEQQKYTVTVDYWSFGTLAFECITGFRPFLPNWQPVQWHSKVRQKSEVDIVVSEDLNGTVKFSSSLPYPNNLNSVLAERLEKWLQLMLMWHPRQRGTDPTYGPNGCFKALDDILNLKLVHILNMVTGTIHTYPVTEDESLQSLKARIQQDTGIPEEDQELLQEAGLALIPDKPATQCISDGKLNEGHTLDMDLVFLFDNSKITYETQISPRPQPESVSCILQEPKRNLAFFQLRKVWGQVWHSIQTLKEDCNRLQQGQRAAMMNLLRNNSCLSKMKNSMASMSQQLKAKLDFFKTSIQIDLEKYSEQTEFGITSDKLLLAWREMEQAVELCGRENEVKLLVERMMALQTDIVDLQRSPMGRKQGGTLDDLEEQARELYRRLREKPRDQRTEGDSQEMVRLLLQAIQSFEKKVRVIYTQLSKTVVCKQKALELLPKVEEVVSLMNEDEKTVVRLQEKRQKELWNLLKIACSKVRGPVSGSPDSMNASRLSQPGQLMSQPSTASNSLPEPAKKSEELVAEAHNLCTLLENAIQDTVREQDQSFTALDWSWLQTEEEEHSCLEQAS
Kind of assay: Inhibition of IKK-beta at 10 uM by HTRF assay relative to control. Put shortly:
as §1
(In general: In TR-FRET formats the signal depends on donor and acceptor labels being close together.)

A short description of assay [3]: Inhibition of AMPKalpha at 10 uM by HTRF assay relative to control. The method in brief: as §1
Assay [4] addresses Ribosomal protein S6 kinase alpha-3 (Homo sapiens) (UniProt P51812). Kind of assay: Inhibition of RSK2 at 10 uM by HTRF assay relative to control. Put shortly: as §1
For assay [5], the target named is T2, Tyrosine-protein kinase ZAP-70 (Homo sapiens) (UniProt P43403).
T2 sequence (whole entry): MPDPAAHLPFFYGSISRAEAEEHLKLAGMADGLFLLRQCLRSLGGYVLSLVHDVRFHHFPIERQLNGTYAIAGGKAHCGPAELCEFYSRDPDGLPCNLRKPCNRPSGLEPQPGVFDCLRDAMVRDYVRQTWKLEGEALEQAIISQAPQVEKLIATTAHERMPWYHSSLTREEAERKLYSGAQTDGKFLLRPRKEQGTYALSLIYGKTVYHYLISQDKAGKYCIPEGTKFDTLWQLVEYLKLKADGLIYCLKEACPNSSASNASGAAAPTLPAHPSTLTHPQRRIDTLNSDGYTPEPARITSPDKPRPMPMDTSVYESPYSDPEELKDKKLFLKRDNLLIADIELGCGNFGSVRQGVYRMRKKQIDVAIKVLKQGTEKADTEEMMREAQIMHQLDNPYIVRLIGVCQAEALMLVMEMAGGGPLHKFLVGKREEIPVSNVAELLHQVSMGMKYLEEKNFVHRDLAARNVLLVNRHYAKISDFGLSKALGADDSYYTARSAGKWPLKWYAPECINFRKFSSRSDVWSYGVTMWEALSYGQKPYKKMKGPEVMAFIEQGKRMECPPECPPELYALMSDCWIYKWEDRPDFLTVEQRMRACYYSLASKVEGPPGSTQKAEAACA
Kind of assay: Inhibition of ZAP70 at 10 uM by HTRF assay relative to control. Put shortly: as §1

The target in assay [6] is T3, Tyrosine-protein kinase JAK3 (Homo sapiens) (UniProt P52333).
T3 sequence (whole entry): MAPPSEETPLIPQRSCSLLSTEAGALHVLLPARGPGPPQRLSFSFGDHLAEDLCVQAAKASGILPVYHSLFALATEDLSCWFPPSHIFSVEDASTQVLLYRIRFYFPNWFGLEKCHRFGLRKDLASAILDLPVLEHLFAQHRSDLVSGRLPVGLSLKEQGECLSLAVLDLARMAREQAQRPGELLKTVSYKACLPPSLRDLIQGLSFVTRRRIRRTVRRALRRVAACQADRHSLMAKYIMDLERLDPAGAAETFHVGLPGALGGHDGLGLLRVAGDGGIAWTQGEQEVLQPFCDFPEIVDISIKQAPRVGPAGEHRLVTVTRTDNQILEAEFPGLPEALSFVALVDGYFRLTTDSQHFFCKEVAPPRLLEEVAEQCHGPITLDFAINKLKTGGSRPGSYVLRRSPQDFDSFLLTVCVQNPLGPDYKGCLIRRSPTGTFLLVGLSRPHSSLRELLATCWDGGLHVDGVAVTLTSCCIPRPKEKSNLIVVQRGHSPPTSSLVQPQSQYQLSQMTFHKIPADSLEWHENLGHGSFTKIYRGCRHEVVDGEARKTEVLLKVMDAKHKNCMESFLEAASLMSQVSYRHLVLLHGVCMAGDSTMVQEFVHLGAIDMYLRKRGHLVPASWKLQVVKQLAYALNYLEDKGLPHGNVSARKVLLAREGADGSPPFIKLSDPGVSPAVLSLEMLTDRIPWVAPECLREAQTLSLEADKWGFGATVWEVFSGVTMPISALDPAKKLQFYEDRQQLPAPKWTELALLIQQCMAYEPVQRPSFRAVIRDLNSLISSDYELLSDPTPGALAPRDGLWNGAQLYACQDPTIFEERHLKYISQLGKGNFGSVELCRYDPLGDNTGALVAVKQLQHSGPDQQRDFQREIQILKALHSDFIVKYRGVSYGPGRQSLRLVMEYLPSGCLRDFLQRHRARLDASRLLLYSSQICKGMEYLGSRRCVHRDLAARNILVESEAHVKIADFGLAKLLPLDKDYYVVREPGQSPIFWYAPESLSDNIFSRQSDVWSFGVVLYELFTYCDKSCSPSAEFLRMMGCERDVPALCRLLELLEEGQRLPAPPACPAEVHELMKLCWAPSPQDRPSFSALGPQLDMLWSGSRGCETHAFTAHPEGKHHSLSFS
Kind of assay: Inhibition of JAK3 at 10 uM by HTRF assay relative to control. The method in brief:
as §1

Chain of Fibroblast growth factor receptor 1 (Homo sapiens) (P11362 22-822 limits assumed): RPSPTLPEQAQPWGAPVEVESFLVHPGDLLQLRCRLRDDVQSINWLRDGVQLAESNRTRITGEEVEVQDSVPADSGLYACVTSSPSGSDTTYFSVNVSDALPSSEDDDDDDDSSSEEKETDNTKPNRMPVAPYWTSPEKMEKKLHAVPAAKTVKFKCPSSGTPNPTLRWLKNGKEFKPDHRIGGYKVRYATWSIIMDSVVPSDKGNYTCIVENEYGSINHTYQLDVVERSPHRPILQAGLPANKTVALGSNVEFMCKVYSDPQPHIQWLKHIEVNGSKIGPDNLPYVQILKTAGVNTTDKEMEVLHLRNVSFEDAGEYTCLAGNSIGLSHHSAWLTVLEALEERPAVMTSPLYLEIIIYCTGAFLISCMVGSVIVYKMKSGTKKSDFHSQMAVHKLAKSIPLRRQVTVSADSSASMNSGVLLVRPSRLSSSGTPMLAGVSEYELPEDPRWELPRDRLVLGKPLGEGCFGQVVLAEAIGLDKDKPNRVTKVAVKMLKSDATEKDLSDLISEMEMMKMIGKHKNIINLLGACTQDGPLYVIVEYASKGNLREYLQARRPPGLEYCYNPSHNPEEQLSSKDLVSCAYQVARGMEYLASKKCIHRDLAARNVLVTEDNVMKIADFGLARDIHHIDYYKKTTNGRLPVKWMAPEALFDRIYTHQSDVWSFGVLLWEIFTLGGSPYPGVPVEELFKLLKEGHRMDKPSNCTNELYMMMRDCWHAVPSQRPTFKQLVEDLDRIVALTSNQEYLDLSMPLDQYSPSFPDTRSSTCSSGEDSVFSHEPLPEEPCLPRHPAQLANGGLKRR
Chain of Ribosomal protein S6 kinase alpha-3 (Homo sapiens) (P51812 whole entry): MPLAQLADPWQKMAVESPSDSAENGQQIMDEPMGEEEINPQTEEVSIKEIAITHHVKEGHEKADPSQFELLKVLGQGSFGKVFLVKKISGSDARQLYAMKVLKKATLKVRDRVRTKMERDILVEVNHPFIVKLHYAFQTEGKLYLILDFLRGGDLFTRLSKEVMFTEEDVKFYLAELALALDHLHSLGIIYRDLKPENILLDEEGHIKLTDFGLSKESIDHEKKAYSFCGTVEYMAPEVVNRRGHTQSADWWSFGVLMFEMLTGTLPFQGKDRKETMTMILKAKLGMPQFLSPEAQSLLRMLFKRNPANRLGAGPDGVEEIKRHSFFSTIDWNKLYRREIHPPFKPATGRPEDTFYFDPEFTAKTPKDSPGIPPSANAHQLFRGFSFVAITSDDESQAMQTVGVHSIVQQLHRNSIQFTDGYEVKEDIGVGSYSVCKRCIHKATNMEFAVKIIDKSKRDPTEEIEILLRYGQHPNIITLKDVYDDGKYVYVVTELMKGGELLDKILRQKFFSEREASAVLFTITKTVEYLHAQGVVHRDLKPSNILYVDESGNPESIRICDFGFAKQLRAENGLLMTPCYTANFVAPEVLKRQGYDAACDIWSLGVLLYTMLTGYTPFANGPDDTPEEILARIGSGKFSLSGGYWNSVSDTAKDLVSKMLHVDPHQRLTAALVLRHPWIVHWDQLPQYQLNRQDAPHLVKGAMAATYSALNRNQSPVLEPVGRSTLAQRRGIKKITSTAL

What is called inhibition is the relative decrease from the control value, in per cent. Higher therefore signals strong suppression. For `CN(C)CC(C)(C)CNC(=O)c1cccc(Nc2nccc(Nc3ccc4ncsc4c3)n2)c1`, the inhibition is 86% in assay [1]; 52% in assay [2]; 72% in assay [3]; 17% in assay [4]; 18% in assay [5]; 91% in assay [6].
For the compound `Nc1nc(Nc2ccc3ncsc3c2)cc(N2CCC[C@H]2C(=O)NCCc2cccc(I)c2)n1`, the inhibition in assay [1] came to 13%; in assay [2] it was 4%; in assay [3], 6%; in assay [4] it was 0%; in assay [5], 2%; in assay [6] it was 16%.
Consider `COc1cccc(Nc2cc(N3CCC[C@H]3C(=O)NCCc3ccc(O)cc3)nc(N)n2)c1`, for which the inhibition in assay [1] came out at 7%; in assay [2] it was 4%; in assay [3], 9%; in assay [4], 0%; in assay [5] it was 2%; in assay [6], 0%.
Consider `Cc1cccc(N(C)c2cc(Nc3cccc(C(=O)N(CC(C)C)CC(C)C)c3)ncn2)c1`, for which the inhibition in assay [1], in assay [2], in assay [3], in assay [4], in assay [5] and in assay [6] was 0% each time.
Consider `O=C(NC[C@@H]1CCCO1)c1cccc(Nc2nccc(Nc3ccc4ncsc4c3)n2)c1`, for which the inhibition in assay [1] turned out to be 95%; in assay [2], 45%; in assay [3] it was 36%; in assay [4], 9%; in assay [5] it was 19%; in assay [6], 84%.
As for `O=C(C1CCN(c2nccc(Nc3ccccc3)n2)CC1)N1CC[C@@H](O)C1`, the inhibition in assay [1] was 4%; in assay [3], 7%; in assay [4] it was 0%; in assay [5], 3%; in assay [6], 0%.
For `O=C(NC1Cc2ccccc2C1)c1cccc(Nc2ccnc(N3CCN(c4ccccc4)CC3)n2)c1`, the inhibition in assay [1] stood at 2%; in assay [2], 1%; in assay [3], 9%; in assay [4], 0%; in assay [5], 6%; in assay [6], 0%.
For the compound `Nc1nc(Nc2ccccc2)cc(N2CCC(C(=O)NCCc3ccccn3)CC2)n1`, the inhibition in assay [1] was found to be 0%; in assay [2] it was 1%; in assay [3], 0%; in assay [4], 0%; in assay [5], 0%; in assay [6], 0%.
`Cc1cccc(N(C)c2cc(Nc3cccc(C(=O)N(C)CCc4ccccn4)c3)ncn2)c1`: the inhibition was 30% in assay [1]; 8% in assay [2]; 0% in assay [3]; 0% in assay [4]; 4% in assay [5]; 7% in assay [6].
Regarding `Nc1nc(Nc2ccc3ncsc3c2)cc(N2CCC[C@H]2C(=O)N[C@@H](CO)c2ccccc2)n1`, the inhibition is 7% in assay [1]; 4% in assay [2]; 20% in assay [3]; 0% in assay [4]; 6% in assay [5]; 6% in assay [6].
Regarding `Cc1cccc(Nc2nccc(Nc3cccc(C(=O)NCc4ccc(N(C)C)cc4)c3)n2)c1`, the inhibition was determined as 20% in assay [1]; 2% in assay [2]; 8% in assay [3]; 5% in assay [4]; 6% in assay [5]; 6% in assay [6].
As for `COC[C@@H]1CCCN1C(=O)[C@@H]1CCCN1c1cc(Nc2cccc(OC)c2)nc(N)n1`, the inhibition in assay [1] was found to be 0%; in assay [2] it was 9%; in assay [3], 2%; in assay [4], 5%; in assay [5], 0%; in assay [6], 0%.
As for `Cc1cccc(Nc2cc(Nc3cccc(C(=O)N(CC(C)O)CC(C)O)c3)ncn2)c1` (centres undefined), the inhibition in assay [1] worked out at 59%; in assay [2], 7%; in assay [3], 6%; in assay [4], 0%; in assay [5], 6%; in assay [6], 7%.
Regarding `O=C(NCc1ccncc1)c1cccc(Nc2cc(Nc3cccc(Br)c3)ncn2)c1`, the inhibition in assay [1] came out at 0%; in assay [2] it was 4%; in assay [3] it was 11%; in assay [4], 5%; in assay [5], 9%; in assay [6], 0%.
As to `COc1cccc(Nc2cc(Nc3cccc(C(=O)N(C)CCc4ccccn4)c3)nc(N)n2)c1`, the inhibition in assay [1] amounted to 7%; in assay [2], 6%; in assay [3], 13%; in assay [4], 0%; in assay [5], 3%; in assay [6], 18%.
In the case of `Nc1nc(N2CCOCC2)cc(N2CCC(C(=O)NCCc3ccc(O)cc3)CC2)n1`, the inhibition in assay [1] was determined as 15%; in assay [2], 4%; in assay [3], 12%; in assay [4], 0%; in assay [5], 2%; in assay [6], 0%.
As to `Cc1cccc(Oc2ccnc(N3CCC[C@H]3C(=O)NCc3cccnc3)n2)c1`, the inhibition in assay [1] was determined as 0%; in assay [2], 0%; in assay [3], 0%; in assay [4], 0%; in assay [5], 6%; in assay [6], 0%.
For `O=C(COc1ccccc1)N1CCN(c2nccc(Nc3ccc4ncsc4c3)n2)CC1`, the inhibition in assay [1] came to 16%; in assay [2], 10%; in assay [3] it was 49%; in assay [4], 0%; in assay [5], 0%; in assay [6] it was 5%.
Take `Cc1cccc(Nc2nccc(Nc3cccc(C(=O)N(C)CCc4ccccn4)c3)n2)c1`: the inhibition in assay [1] stood at 82%; in assay [2], 9%; in assay [3] it was 17%; in assay [4], 57%; in assay [5], 23%; in assay [6] it was 50%.
Regarding `Nc1nc(N2CCOCC2)cc(N2CCC(C(=O)NCc3cccs3)CC2)n1`, the inhibition in assay [1] worked out at 11%; in assay [2], 5%; in assay [3] it was 5%; in assay [4], 0%; in assay [5], 3%; in assay [6], 0%.
